Our source for the inhibition, Activity and GI50 values is ChEMBL document CHEMBL4229372, “Synthesis and anti-mitotic activity of 2,4- or 2,6-disubstituted- and 2,4,6-trisubstituted-2H-pyrazolo[4,3-c]pyridines” (2018).

In experiment [1] the target is Death-associated protein kinase 3 (Homo sapiens) (UniProt O43293). Nature of the experiment: Inhibition of DAPK3 (unknown origin).
The target in experiment [2] is T1, Serine/threonine-protein kinase Nek2 (Homo sapiens) (UniProt P51955).
T1 sequence (whole entry): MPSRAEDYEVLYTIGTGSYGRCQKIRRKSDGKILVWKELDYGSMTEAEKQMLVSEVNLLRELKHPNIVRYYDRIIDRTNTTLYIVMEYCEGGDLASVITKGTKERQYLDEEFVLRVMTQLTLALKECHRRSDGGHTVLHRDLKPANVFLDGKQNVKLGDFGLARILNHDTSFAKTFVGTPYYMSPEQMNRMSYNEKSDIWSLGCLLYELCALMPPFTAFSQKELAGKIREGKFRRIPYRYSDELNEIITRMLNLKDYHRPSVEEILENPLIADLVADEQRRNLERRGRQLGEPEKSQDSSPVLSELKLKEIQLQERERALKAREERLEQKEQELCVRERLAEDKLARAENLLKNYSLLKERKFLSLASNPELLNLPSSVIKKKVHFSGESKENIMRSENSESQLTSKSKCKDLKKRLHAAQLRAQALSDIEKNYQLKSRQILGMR
Kind of experiment: Inhibition of NEK2 (unknown origin).

The target of experiment [3] is T2, Serine/threonine-protein kinase Chk1 (Homo sapiens) (UniProt O14757).
T2 sequence (whole entry): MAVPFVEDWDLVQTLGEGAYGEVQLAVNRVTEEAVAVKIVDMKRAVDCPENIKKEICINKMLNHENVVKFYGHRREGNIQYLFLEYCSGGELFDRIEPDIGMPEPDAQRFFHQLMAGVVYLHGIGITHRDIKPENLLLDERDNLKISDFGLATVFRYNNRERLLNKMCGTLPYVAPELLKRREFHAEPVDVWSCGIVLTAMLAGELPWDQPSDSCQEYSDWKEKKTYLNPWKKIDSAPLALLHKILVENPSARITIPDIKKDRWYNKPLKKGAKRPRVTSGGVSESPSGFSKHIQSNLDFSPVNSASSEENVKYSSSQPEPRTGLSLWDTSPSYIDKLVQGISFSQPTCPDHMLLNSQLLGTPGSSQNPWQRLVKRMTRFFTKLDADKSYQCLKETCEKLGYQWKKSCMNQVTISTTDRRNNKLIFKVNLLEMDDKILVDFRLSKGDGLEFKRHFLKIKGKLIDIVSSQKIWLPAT
Nature of the experiment: Inhibition of CHK1 (unknown origin).

For experiment [4], the system named is K562. Kind of experiment: Cell cycle arrest in human K562 cells assessed as accumulation at G2/M phase at 10 uM after 24 hrs by propidium iodide staining-based flow cytometric analysis (reference value: 15%). The format is functional. (In general: A flow cytometer gives signals particle by particle.)
The subject of experiment [5] is MCF7. Kind of experiment: Cell cycle arrest in human MCF7 cells assessed as accumulation at G1 phase at 10 uM after 24 hrs by propidium iodide staining-based flow cytometric analysis (reference value: 60.7%). The format is functional. The method in brief:
(§1)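 MCF-7 cells in DMEM with 10% FBS and penicillin/streptomycin at 37 °C, 5% CO2. Asynchronous cells were treated 24 h, PBS-washed, trypsinized and quenched with 0.1% trypsin inhibitor. Staining used 5× citrate/IGEPAL/spermine/Tris buffer (pH 7.6) with 50 μg/mL propidium iodide. DNA content was read by 488 nm flow cytometry and cell-cycle phases modelled.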

The test system of experiment [6] is MCF7. Nature of the experiment: Cell cycle arrest in human MCF7 cells assessed as accumulation at G2/M phase at 10 uM after 24 hrs by propidium iodide staining-based flow cytometric analysis (reference value: 5.3%). The format is functional. In outline:
as §1

Experiment [7] has as its system K562. Nature of the experiment: Cell cycle arrest in human K562 cells assessed as accumulation at G1 phase at 10 uM after 24 hrs by propidium iodide staining-based flow cytometric analysis (reference value: 34.6%). It is filed as functional.
Experiment [8] concerns K562. Nature of the experiment: Cell cycle arrest in human K562 cells assessed as accumulation at G2/M phase assessed as accumulation of histone H3 phosphorylation at serine 10 residues at 5 uM after 24 hrs by propidium iodide staining-based flow cytometric analysis (reference value: 2.2%). It is filed as functional.
Experiment [9] concerns MCF7. Nature of the experiment: Induction of apoptosis in human MCF7 cells assessed as increase in gammaH2AX level at 1.25 to 20 uM after 24 hrs by immunoblotting. It is filed as functional, cell-based. The method in brief: (§2)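 Cells treated 24 h with a range of doses, with 1 μM doxorubicin as control. Cells were harvested into Laemmli buffer, run on SDS-PAGE and blotted to nitrocellulose. Membranes were probed overnight with primary antibodies (PARP, Ser139-phospho-H2AX, Bcl-2, β-actin loading control), then peroxidase secondaries, with ECL detection on a CCD imager.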
A general note: Immunoblotting shows a protein as a band on a membrane.

The subject of experiment [10] is K562. Nature of the experiment: Induction of apoptosis in human K562 cells assessed as increase in phosphorylated Bcl2 level at 1.25 to 20 uM after 24 hrs by immunoblotting. The format is functional, cell-based. The method in brief: as §2
Experiment [11] deals with Serine/threonine-protein kinase Nek6 (Homo sapiens) (UniProt Q9HC98). Nature of the experiment: Inhibition of NEK6 (unknown origin).
Experiment [12] deals with K562. Kind of experiment: Growth inhibition of human K562 cells after 72 hrs by Calcein AM dye based fluorescence assay. The format is functional. Conditions: K562, 72 h. The method in brief:
(§3)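 Cells in DMEM with 10% FBS at 37 °C, 5% CO2, treated in triplicate with six doses for 72 h. Calcein AM was added for 1 h and live-cell fluorescence read at 485/538 nm. GI50 was taken from dose-response curves.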

The target in experiment [13] is Serine/threonine-protein kinase PLK2 (Homo sapiens) (UniProt Q9NYY3). Kind of experiment: Inhibition of PLK2 (unknown origin).
The subject of experiment [14] is MCF7. Nature of the experiment: Cell cycle arrest in human MCF7 cells assessed as accumulation at S phase at 10 uM after 24 hrs by propidium iodide staining-based flow cytometric analysis (reference value: 34.1%). It is filed as functional. The method in brief:
as §1

In experiment [15] the target is Serine/threonine-protein kinase Nek4 (Homo sapiens) (UniProt P51957). Kind of experiment: Inhibition of NEK4 (unknown origin).
Experiment [16] relates to K562. Nature of the experiment: Induction of apoptosis in human K562 cells assessed as activation of caspase 3/7 using Ac-DEVD-AMC as substrate after 24 hrs by fluorescence assay. The format is functional, cell-based. The method in brief:
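K562 cells were cultured overnight and treated with increasing concentrations for 24 h. Lysis buffer (3×; HEPES pH 7.4, NaCl, KCl, MgCl2, EGTA, NP40, CHAPS, sucrose, DTT, PMSF) containing 150 μM Ac-DEVD-AMC was added for 2 h. Fluorescence was read at 346/442 nm and normalized to untreated control.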

The test system of experiment [17] is MCF7. Nature of the experiment: Cell cycle arrest in human MCF7 cells assessed as accumulation at sub G1 phase at 10 uM after 24 hrs by propidium iodide staining-based flow cytometric analysis (reference value: 7.1%). The format is functional. In outline: as §1
Experiment [18] relates to MCF7. Kind of experiment: Induction of apoptosis in human MCF7 cells assessed as increase in PARP1 cleavage after 24 hrs by Immunoblotting. The format is functional, cell-based. The method in brief: as §2
Experiment [19] addresses Serine/threonine-protein kinase pim-2 (Homo sapiens) (UniProt Q9P1W9). Nature of the experiment: Inhibition of PIM2 (unknown origin).
For experiment [20], the system named is K562. Nature of the experiment: Cell cycle arrest in human K562 cells assessed as accumulation at G2/M phase after 24 hrs by propidium iodide staining-based flow cytometric analysis. It is filed as functional.
Experiment [21] has as its system MCF7. Kind of experiment: Growth inhibition of human MCF7 cells after 72 hrs by Calcein AM dye based fluorescence assay. The format is functional. Conditions: MCF7, 72 h. The method in brief: as §3
The test system of experiment [22] is MCF7. Nature of the experiment: Induction of apoptosis in human MCF7 cells assessed as increase in phosphorylated Bcl2 level at 1.25 to 20 uM after 24 hrs by immunoblotting. The format is functional, cell-based. In outline: as §2
In experiment [23] the target is Cyclin-dependent kinase 1 (Homo sapiens) (UniProt P06493). Kind of experiment: Inhibition of CDK1 (unknown origin).

Structures are written as SMILES. Active and inactive are the calls of the source. The calls are words filed in the database; no cut-off is given here.

Chain of Serine/threonine-protein kinase Nek4 (Homo sapiens) (P51957 whole entry, looked up): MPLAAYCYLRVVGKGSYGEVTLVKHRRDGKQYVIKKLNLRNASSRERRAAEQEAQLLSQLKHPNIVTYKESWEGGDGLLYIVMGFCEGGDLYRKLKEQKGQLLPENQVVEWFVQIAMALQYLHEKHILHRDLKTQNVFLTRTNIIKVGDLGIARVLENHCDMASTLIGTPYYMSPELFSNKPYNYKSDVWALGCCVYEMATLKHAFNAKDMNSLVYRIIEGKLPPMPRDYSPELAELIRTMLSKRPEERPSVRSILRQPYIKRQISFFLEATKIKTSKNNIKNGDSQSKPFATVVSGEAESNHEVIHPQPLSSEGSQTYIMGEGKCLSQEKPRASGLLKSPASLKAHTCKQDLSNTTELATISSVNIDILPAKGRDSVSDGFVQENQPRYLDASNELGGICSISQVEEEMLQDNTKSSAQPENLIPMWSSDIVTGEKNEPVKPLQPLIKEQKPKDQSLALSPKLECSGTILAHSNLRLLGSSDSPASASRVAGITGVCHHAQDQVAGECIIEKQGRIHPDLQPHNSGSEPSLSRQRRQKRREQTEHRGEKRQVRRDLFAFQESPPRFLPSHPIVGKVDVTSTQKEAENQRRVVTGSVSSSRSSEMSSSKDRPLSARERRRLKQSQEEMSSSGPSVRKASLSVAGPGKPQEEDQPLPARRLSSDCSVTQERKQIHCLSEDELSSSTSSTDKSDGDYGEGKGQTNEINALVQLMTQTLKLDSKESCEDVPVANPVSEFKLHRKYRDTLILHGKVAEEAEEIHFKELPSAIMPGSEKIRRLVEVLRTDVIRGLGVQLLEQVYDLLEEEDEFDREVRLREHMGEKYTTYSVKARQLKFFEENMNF
Chain of Death-associated protein kinase 3 (Homo sapiens) (O43293 whole entry, looked up): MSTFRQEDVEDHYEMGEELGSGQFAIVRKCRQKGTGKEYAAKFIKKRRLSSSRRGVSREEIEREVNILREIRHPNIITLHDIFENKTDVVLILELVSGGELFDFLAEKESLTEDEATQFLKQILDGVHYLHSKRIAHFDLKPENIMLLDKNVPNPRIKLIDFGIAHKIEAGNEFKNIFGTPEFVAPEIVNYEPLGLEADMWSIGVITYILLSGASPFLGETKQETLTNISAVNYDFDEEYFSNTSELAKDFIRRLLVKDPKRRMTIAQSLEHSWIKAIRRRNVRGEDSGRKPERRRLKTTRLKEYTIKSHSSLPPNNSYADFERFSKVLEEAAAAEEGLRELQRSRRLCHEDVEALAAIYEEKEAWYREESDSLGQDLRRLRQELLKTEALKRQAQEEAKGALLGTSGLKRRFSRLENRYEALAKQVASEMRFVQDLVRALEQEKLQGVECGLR
Chain of Cyclin-dependent kinase 1 (Homo sapiens) (P06493 whole entry, looked up): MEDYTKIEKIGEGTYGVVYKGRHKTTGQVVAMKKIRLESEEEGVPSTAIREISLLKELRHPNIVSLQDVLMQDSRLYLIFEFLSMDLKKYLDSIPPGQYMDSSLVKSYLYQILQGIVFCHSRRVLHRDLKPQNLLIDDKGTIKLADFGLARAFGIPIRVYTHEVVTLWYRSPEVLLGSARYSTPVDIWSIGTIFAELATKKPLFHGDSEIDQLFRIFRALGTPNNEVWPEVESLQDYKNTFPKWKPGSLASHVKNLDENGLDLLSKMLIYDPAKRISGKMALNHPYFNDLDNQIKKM
Chain of Serine/threonine-protein kinase pim-2 (Homo sapiens) (Q9P1W9 whole entry, looked up): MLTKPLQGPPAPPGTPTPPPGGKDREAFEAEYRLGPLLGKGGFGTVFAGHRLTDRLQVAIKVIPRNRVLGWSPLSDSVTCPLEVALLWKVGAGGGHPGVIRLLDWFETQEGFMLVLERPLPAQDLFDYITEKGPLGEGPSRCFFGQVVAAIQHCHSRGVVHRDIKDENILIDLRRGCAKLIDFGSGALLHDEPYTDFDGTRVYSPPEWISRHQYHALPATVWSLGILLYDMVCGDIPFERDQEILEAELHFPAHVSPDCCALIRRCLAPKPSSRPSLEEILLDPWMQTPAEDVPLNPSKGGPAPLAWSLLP
Chain of Serine/threonine-protein kinase PLK2 (Homo sapiens) (Q9NYY3 whole entry, looked up): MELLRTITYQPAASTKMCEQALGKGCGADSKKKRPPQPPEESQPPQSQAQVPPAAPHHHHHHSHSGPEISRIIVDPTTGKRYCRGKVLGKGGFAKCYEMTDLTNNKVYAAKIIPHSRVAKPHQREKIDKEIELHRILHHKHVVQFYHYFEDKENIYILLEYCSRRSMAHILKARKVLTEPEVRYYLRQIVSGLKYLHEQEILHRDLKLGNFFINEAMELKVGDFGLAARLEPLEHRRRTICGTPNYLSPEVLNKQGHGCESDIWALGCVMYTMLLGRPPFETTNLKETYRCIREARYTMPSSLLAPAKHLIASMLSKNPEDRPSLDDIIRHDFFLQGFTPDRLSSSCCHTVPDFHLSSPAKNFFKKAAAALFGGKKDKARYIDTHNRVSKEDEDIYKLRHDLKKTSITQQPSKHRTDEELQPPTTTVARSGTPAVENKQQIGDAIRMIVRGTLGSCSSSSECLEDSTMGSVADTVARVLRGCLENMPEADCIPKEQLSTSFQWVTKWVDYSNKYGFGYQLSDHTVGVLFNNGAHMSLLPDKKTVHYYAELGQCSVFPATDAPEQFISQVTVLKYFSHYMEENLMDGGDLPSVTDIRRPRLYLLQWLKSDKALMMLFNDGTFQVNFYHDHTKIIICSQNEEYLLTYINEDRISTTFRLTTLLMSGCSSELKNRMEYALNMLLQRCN
Chain of Serine/threonine-protein kinase Nek6 (Homo sapiens) (Q9HC98 whole entry): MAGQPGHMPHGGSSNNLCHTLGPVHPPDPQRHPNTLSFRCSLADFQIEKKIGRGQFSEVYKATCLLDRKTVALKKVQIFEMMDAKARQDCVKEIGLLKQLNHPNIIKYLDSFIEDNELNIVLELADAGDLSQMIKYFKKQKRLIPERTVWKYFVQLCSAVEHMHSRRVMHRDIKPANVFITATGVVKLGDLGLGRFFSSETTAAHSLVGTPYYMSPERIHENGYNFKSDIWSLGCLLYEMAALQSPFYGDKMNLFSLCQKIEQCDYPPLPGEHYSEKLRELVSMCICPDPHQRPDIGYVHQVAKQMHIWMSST

As for `CCCCCc1cc2nn(-c3ccccc3)cc2cn1`, the inhibition entry in experiment [1], in [2], in experiment [3], in [11], in [13] and in [15] was “inactive” each time. The inhibition entry in experiment [19] and in [23] was “inactive” throughout. In addition, the Activity in the experiment on K562 [4] is 82%; in the experiment on MCF7 [5] it was 18.1%; in the experiment with MCF7 [6], 55.6%; in the experiment on K562 [7], 14.8%; in the experiment on K562 [8], 20.4%; in the experiment on MCF7 [14], 26.3%. For the same compound, the Activity result was “Dose-dependent effect” in the experiment on K562 [16], 50.3% with MCF7 [17], “Dose-dependent effect” with MCF7 [18] and “Dose-dependent effect” with K562 [20]. Also, the outcome in the experiment on MCF7 [9], in the experiment with K562 [10] and with MCF7 [22] was Active. The figures for the GI50 in the experiment with K562 [12] and with MCF7 [21] were 2.1 µM and 11.8 µM, respectively.
